Measurements: paper PMC6025808 (Journal of fluorescence, 2017)
Numbering of substitutions follows the chain as printed. Read-outs that look alike come from different tables or passages of the source.

Columns and labels:
[1] = molecular target: T1, GK-W167 (W99R/W257F) (Homo sapiens, UniProt P35557, W257F/W99R); assay: Change of tryptophan fluorescence yield of GK-W167 on adding glucose or glycerol; format: binding
T1 sequence (P35557 1-465 W99R/W257F): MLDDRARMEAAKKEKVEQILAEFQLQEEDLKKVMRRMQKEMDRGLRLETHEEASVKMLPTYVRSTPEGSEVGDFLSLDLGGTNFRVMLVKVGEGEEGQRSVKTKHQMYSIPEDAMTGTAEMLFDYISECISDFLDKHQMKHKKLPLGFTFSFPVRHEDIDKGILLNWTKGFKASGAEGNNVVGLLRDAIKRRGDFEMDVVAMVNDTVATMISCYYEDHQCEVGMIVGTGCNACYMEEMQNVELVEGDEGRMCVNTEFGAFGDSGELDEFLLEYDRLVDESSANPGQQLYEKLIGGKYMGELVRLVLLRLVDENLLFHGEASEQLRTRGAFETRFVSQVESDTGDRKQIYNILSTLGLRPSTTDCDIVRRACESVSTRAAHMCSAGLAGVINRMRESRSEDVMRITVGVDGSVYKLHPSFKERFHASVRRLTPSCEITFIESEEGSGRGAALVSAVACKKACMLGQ
In short: (§1)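 Recombinant human β-cell glucokinase single-Trp variant, made as a GST fusion in E. coli, cleaved with factor Xa, and repurified. Buffer was 20 mM K phosphate, 50 mM KCl, 1 mM EDTA, 1 mM DTT, pH 7.2, with or without 100 mM D-glucose or 95% glycerol (v/v). Excitation 295 nm, emission 300–500 nm, 20 °C. Quantum yield was measured against NATA (φ 0.14) in water at A < 0.05, with refractive-index correction. The ratio is with/without additive.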

[2] = system: GK-WT; assay: Change of tryptophan fluorescence yield of GK-WT on adding glucose or glycerol; format: binding, human
[3] = molecular target: T2, GK-WT (recombinant wild type human β-cell glucokinase) (Homo sapiens, UniProt P35557); assay: D-glucose binding to GK-WT by tryptophan fluorescence titration
T2 sequence (P35557 1-465): T1 sequence (P35557 1-465 W99R/W257F) with R99W, F257W
In short: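 Recombinant human wild-type β-cell glucokinase was titrated with D-glucose in K-phosphate buffer, pH 7.2, with or without cosolvent, and read by Trp fluorescence at 20 °C (excitation 295 nm, emission 300–500 nm). Fluorescence was fitted to F = F0 + (Fsat − F0)[glucose]/([glucose] + Kd) to give Kd and F/F0, the intensity at glucose saturation over the intensity without glucose.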

[4] = molecular target: T3, GK-W65 (W99R/W167F/W257F/T65W) (Homo sapiens, UniProt P35557, T65W/W167F/W257F/W99R); assay: Change of tryptophan fluorescence yield of GK-W65 on adding glucose or glycerol; format: binding; conditions: GK-W65, 95% glycerol/buffer (v/v)
T3 sequence (P35557 1-465 T65W/W99R/W167F/W257F): T1 sequence (P35557 1-465 W99R/W257F) with T65W, W167F
In short: as §1

[5] = molecular target: T4, GK-W257 (W99R/W167F) (Homo sapiens, UniProt P35557, W167F/W99R); assay: Change of tryptophan fluorescence yield of GK-W257 on adding glucose or glycerol; format: binding; conditions: GK-W257, 95% glycerol/buffer (v/v)
T4 sequence (P35557 1-465 W99R/W167F): T1 sequence (P35557 1-465 W99R/W257F) with W167F, F257W
In short: as §1

[6] = molecular target: T5, GK-W99 (W167F/W257F) (Homo sapiens, UniProt P35557, W167F/W257F); assay: Change of tryptophan fluorescence yield of GK-W99 on adding glucose or glycerol; format: binding; conditions: GK-W99, 95% glycerol/buffer (v/v)
T5 sequence (P35557 1-465 W167F/W257F): T1 sequence (P35557 1-465 W99R/W257F) with R99W, W167F
In short: as §1

| (Φf)/Φ0 observed, fluorescence quantum yield with/without (times) ([1]; GK-W167, 100 mM D-glucose in buffer, listed as Glucose) | (Φf)/Φ0 observed, fluorescence quantum yield with/without (times) ([1]; GK-W167, 100 mM D-glucose in buffer, listed as glucose) | F/F0 upon D-glucose binding ([3]; 1 M sucrose) | F/F0 upon D-glucose binding ([3]; 1 M trehalose) | F/F0 upon D-glucose binding ([3]; 2 M L-glucose) | F/F0 upon D-glucose binding ([3]; 20% glycerol) | Kd ([3]; D-glucose binding KD, 1 M sucrose) | Kd ([3]; D-glucose binding KD, 1 M trehalose) | Kd ([3]; D-glucose binding KD, 2 M L-glucose) | Kd ([3]; read-out: D-glucose binding KD, PO4 buffer pH 7.2, 20 °C) | (Φf)/Φ0 observed, fluorescence quantum yield with/without (times) [4] | (Φf)/Φ0 observed, fluorescence quantum yield with/without (times) [5] | (Φf)/Φ0 observed, fluorescence quantum yield with/without (times) ([1]; GK-W167, 95% glycerol/buffer (v/v)) | (Φf)/Φ0 observed, fluorescence quantum yield with/without (times) [6] | (Φf)/Φ0 observed, fluorescence quantum yield with/without (times) ([6]; listed as Glycerol) | SMILES | (Φf)/Φ0 observed, fluorescence quantum yield with/without (times) ([2]; 100 mM D-glucose in buffer, listed as Glucose) | (Φf)/Φ0 observed, fluorescence quantum yield with/without (times) ([2]; 100 mM D-glucose in buffer, listed as glucose) | (Φf)/Φ0 observed, fluorescence quantum yield with/without (times) ([2]; 95% glycerol/buffer (v/v)) |
| --- | --- | --- | --- | --- | --- | --- | --- | --- | --- | --- | --- | --- | --- | --- | --- | --- | --- | --- |
| 1.8 | about 1.8 | 1.74 | 1.71 | 1.63 | 1.74 | 3570 µM | 1750 µM | 1120 µM | 7390 µM | – | – | – | – | – | OC[C@H]1OC(O)[C@H](O)[C@@H](O)[C@@H]1O (stereo partly drawn) [D-glucose] | 2.0 | ~2 | – |
| – | – | – | – | – | – | – | – | – | – | 1.1 | 1.3 | ~2.3 | over 4.6 | 4.6 | OCC(O)CO [glycerol] | – | – | 2.6 |
